These results are taken from ChEMBL document CHEMBL1126304 (J Med Chem, 1992).

Assay [1] has as its target Histamine H2 receptor (Cavia porcellus) (UniProt P47747). Kind of assay: Histamine H2 receptor agonistic activity in guinea pig right atrium. In kind it is functional, tissue-based. As to conditions: Cardiac atrium.
Assay [2] concerns Felis catus. Description: In vivo activity against gastric secretion in conscious cat. Format: functional, Stomach.
Assay [3] deals with Histamine H2 receptor (Cavia porcellus) (UniProt P47747). Kind of assay: Intrinsic activity against histamine H2 receptor. In kind it is functional.
Assay [4] addresses Histamine H2 receptor (Cavia porcellus, UniProt P47747). Description: Compound is evaluated for histamine H2 receptor agonistic activity in guinea pig cerebral cortex using [3H]tiotidine as radioligand. Format: functional, tissue-based. In short, it runs like this: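 H2-receptor binding measured on guinea pig cerebral cortex preparations by displacement of [3H]tiotidine. Displacement curves were fitted by nonlinear regression.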

The species entered for assay [5] is Cavia porcellus. Description: In vitro activity against gastric secretion in isolated guinea pig stomach. In kind it is functional.
In assay [6] the test system is Felis catus. Kind of assay: In vivo activity against gastric secretion in conscious cat; not active. In kind it is functional, organism-based. To be noted: Stomach.

Activity calls are given as the source filed them. The rule behind the calls is not given here.

Chain of Histamine H2 receptor (Cavia porcellus) (P47747 whole entry): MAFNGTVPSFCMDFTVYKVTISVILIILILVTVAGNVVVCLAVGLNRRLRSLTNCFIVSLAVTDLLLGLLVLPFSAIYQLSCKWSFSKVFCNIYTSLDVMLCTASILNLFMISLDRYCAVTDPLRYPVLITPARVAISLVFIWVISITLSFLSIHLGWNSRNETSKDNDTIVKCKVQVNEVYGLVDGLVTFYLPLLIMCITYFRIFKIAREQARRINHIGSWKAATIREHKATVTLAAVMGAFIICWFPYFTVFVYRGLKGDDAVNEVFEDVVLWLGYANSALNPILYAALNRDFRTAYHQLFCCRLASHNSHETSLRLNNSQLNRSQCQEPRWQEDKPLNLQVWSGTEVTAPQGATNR
Chain of Histamine H2 receptor (P47747 whole entry): as above

Compound `N=C(N)NCCCc1c[nH]cn1` gave a pD2 in assay [1] of 4.7.
By Kd is commonly meant the constant that tells how readily two partners part at equilibrium. For the compound `NCCc1cnc(N)s1`, the pD2 came to 6.1 in assay [2] and 5.51 in assay [1]. Further, the Intrinsic activity in assay [3] worked out at 1. This compound showed a Kd in assay [4] of 15.1 µM.
`N=C(NCCCc1c[nH]cn1)NCCC(c1ccc(F)cc1)c1ccccn1` (stereo not drawn) came in with a pD2 in assay [1] of 8.
In turn, `NCCc1csc(N)n1` yielded a pD2 in assay [1] of 4.6. Besides, in assay [3], the Intrinsic activity stood at 0.94. The compound further had a Kd in assay [4] of 110 µM.
The like results for `CN(C)CCCSC(=N)N` were, in that order, 5.67, 1.06 and 26.3 µM.
In assay [3], `Cc1nc(N)sc1CCN` came in with an Intrinsic activity of 0.95. This compound had a Kd in assay [4] of 5.01 µM.
The compound `Cc1nc(C)c(CCN)s1` returned a pD2 in assay [1] of 3.78. The Intrinsic activity in assay [3] was determined as 0.97. In addition, the Kd in assay [4] is 174 µM.
In the case of `CNCCc1cnc(N)s1`, the figures for the pD2 in assay [2] and in assay [5] were 6.52 and 6.02, respectively.
Turning to `CNc1ncc(CCN(C)C)s1`, the pD2 result in assay [6] was “inactive”.
In the case of `CN(C)CCc1cnc(N)s1`, the pD2 in assay [2] came out at 6.3; in assay [5], 5.81.
Regarding `Cc1ncsc1CCN`, the pD2 in assay [1] came to 4.67. This compound also registered an Intrinsic activity in assay [3] of 0.96. In assay [4], this compound showed a Kd of 355 µM.
`N=C(NCCCc1c[nH]cn1)NCCC(c1ccccc1)c1ccccc1`: the pD2 in assay [1] stood at 7.7.
In assay [3], `NCCc1c[nH]cn1` came in with an Intrinsic activity of 1.
With `CN(C)CCc1cnc(N(C)C)s1`, the pD2 result in assay [6] was “inactive”.
